From PMC10362274 (iScience, 2023)

Columns and labels:
[1] = tested on: Tyr369-377-specific CD8^+ T cell clones; assay: IFNγ secretion assay; format: cell-based, human; details: 1/1 ratio with pulsed T2 cells, 24 h co-culture, ELISA, duplicates
Method in brief: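 Tyrosinase-specific CD8+ T cell clones came from HLA-A2 tetramer sorting and limiting dilution. They were grown in RPMI with 8% pooled human serum and 150 IU/ml IL-2 at 37°C, 5% CO2. Clones were co-cultured 1:1 for 24 h with T2 cells pulsed with serial dilutions of native or oxidized peptide, in duplicate. IFNγ was measured by ELISA against an exponential standard curve.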

[2] = tested on: Tyr369-377-specific CD8^+ T cell clones; assay: Standard 4-h 51Chromium release assay, peptide-pulsed T2 cells; format: cell-based, human; details: EC50 = peptide concentration giving 50% maximal killing; across YMD-specific CD8^+ T cell clones
[3] = tested on: MAGE-A10-specific CD8^+ T cell clones; assay: as above; format: cell-based, human; details: n = 3 MAGE-A10-specific CD8^+ T cells; no titration of the antigenic peptides
HLA-A∗02:01 = HLA-A∗02:01 (Homo sapiens, UniProt P04439, D140Y/D185E/D98H/E176V/E277Q/G131W/G231S/I119V/I121R/I166T/I218V/L300P/L318F/N151K/N90K/P208A/P217A/Q86G/Q94H/R138H/R169H/T345S); details: refolded complex, ELISA
[4] = HPLC oxidation profiling of the YMD peptide using hydrogen peroxide; format: physicochemical
Method in brief: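 Synthetic test peptide (~155 μM in LC-MS water) oxidized with varying hydrogen peroxide levels for 30 min at 4°C. For time courses, similar peptide level in 0.1% formic acid/2% acetonitrile with hydrogen peroxide in excess (120 mM), treated as constant for pseudo-first-order fitting. Forms resolved by RP-HPLC, fractions verified by offline MS/MS; triplicate points.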

Substance	IFNγ released compared with native [1]	EC50 compared with the native peptide [2]	other results
M2SO: Met2 sulfoxide of the YMD peptide	no significant differences		
M6SO: Met6 sulfoxide of the YMD peptide	released more IFNγ	significant lower values	
MAGE-A10_OX: oxidized form of MAGE-A10 254-262 peptide (GLYDGMEHL; not fully specified; oxidized Met (the underlined M of GLYDGMEHL; sulfoxide or sulfone not stated))			EC50 compared with the native peptide [3]: slightly increased
YM2SODGTM6SOSQV [M2SOM6SO]	released more IFNγ	significant lower values	stability of the HLA-A∗02:01-peptide complex at t0 compared with HLA-A∗02:01-N (HLA-A∗02:01): more stable at t0
YMDGTMSQV [N]			time for 50% of the peptide to oxidize ([4]; 120 mM hydrogen peroxide, 4°C, pseudo-first-order kinetics, RP-HPLC UV 275 nm): ~20 min; fraction of the total found as complete oxidized to sulfone forms ([4]; 3 M hydrogen peroxide, after 10 days, RP-HPLC peak quantification): ~66%; transformation of the peptide to sulfoxide forms ([4]; hydrogen peroxide 600 mM or higher, 30 min, 4°C, RP-HPLC UV 275 nm): almost complete transformation
